The values below come from ChEMBL document CHEMBL3102792, “Small molecule mimetics of an interferon-α receptor interacting domain” (Bioorg Med Chem, 2014).

Activity calls are given as the source filed them. No cut-off for these calls is given here.

Data set [1] deals with T1, Interferon alpha/beta receptor 1 (Homo sapiens) (UniProt P17181).
T1 sequence (whole entry): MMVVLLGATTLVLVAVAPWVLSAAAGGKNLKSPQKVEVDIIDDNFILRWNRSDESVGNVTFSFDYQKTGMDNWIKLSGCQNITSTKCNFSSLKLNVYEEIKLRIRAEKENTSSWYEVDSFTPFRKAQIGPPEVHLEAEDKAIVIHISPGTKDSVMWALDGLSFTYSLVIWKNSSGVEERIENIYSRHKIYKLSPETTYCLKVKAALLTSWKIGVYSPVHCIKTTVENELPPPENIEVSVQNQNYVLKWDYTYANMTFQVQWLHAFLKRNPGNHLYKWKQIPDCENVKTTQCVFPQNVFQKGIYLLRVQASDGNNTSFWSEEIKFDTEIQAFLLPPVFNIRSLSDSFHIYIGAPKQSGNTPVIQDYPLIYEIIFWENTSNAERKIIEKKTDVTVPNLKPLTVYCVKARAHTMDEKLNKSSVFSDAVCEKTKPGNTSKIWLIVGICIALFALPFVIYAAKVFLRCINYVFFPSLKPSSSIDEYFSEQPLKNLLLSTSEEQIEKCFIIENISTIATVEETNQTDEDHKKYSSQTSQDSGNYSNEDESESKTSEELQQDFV
In words: Inhibition of IFNAR in human Daudi cells assessed as reduction of IFN-induced STAT1 phosphorylation at 200 uM after 15 mins by Western blotting. It counts as cell-based. In a few lines:
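Daudi cells untreated, given 10 pg IFN alfacon-1 alone, or 10 pg IFN plus 200 µM compound for 15 min. Lysed in phosphorylation lysis buffer with protease and phosphatase inhibitors. Equal protein run on SDS–PAGE and immunoblotted for tyrosine-phosphorylated STAT1. Bands quantitated relative to tubulin. Data representative of duplicate independent experiments.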

The nature of data set [2]: Distribution coefficient, log D of the compound at pH 7.4. The following applies: octanol/water.
The target in data set [3] is T1, Interferon alpha/beta receptor 1 (Homo sapiens). In words: Inhibition of IFNAR in human Daudi cells assessed as reduction of STAT-DNA binding at 200 uM by EMSA. In kind it is cell-based. An outline of the steps: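 Daudi cells untreated, given 100 pg IFN alfacon-1, or IFN plus the indicated compound doses for 15 min. Protein–DNA complexes resolved by native PAGE (EMSA).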

Data set [4] has the same target. The experiment in a line: Inhibition of IFNAR in human Daudi cell nuclear extracts assessed as reduction of IFN-induced STAT1 phosphorylation at 200 uM after 15 mins by Western blotting. In a few lines: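 Daudi cells untreated, given 10 pg IFN alfacon-1 alone, or 10 pg IFN plus 200 µM compound for 15 min. Nuclear extracts immunoblotted for tyrosine-phosphorylated STAT1. Band intensities quantitated relative to tubulin as loading control.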

In a further data set the test system is Daudi. The experiment in a line: Cytotoxicity against human Daudi cells assessed as cell viability up to 200 uM after 24 hrs by propidium iodide staining. In kind it is cell-based. In a few lines: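 Daudi cells (1 × 10⁶) left untreated or exposed to the indicated compound doses for 24 h, washed twice in PBS and resuspended in PBS with 2% FCS. 10⁵ cells stained with propidium iodide for 15 min; dead (PI-positive) cells counted by FACS.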

The nature of data set [5]: Solubility of the compound. It counts as physicochemical.

Regarding `CCOC(=O)c1nn(-c2ccc(C)cc2)c(C)c1C(=O)C1=NOC2C(=O)N(c3ccccc3C)C(=O)C12` (stereo not given), in data set [1], the inhibition result is “inactive”. In data set [2], this compound showed a logD of -0.1.
Regarding `O=C(c1cc(S(=O)(=O)Nc2cccc(Cl)c2)c(Cl)cc1Cl)N1CCN(Cc2ccc3c(c2)OCO3)CC1`, the inhibition entry in data set [1] was “inactive”. In data set [2], this compound registered a logD of 2.4.
As for `COc1ccccc1NS(=O)(=O)c1cc(C(=O)N2CCN(Cc3ccc4c(c3)OCO4)CC2)ccc1Cl`, in data set [1], the inhibition entry is “inactive”. Besides, the logD in data set [2] is -0.3.
For the compound `O=C(c1cc(S(=O)(=O)Nc2cccc(C(F)(F)F)c2)ccc1Cl)N1CCN(Cc2ccc3c(c2)OCO3)CC1`, in data set [1], the inhibition result was “inactive”. The same compound had a logD in data set [2] of -0.1.
Consider `COc1ccccc1NS(=O)(=O)c1ccc2oc(=S)n(CN3CCN(c4ccc(F)cc4)CC3)c2c1`, for which the inhibition entry in data set [1] was “inactive”. Also, the logD in data set [2] was determined as 0.2.
As to `O=C(c1cc(S(=O)(=O)Nc2ccccc2F)c(Cl)cc1Cl)N1CCN(Cc2ccc3c(c2)OCO3)CC1`, the inhibition result in data set [1] was “inactive”. Further, the logD in data set [2] came to 0.01.
Regarding `O=C(c1ccc(NS(=O)(=O)c2cc(Cl)sc2Cl)cc1)N1CCN(Cc2ccc3c(c2)OCO3)CC1`, the inhibition entry in data set [1], in data set [3] and in data set [4] was “Active” each time.
With `Cc1ccc(-n2c(SCC(=O)N/N=C/c3ccccc3OCC(=O)O)nc3ccccc3c2=O)cc1` (mixture of isomers), the inhibition entry in data set [1], in data set [3] and in data set [4] was “Active” each time. Further, the Activity entry with Daudi is reported as “Non-toxic”. In data set [5], the solubility entry was “soluble”. In data set [2], this compound had a logD of 4.7.
As to `CCOc1ccccc1/C=N/NC(=O)CSc1nc2ccccc2c(=O)n1-c1ccccc1C` (mixture of isomers), in data set [1], the inhibition result was “inactive”. In data set [2], this compound showed a logD of 5.8.
Take `O=C(O)CCCCCN1C(=O)/C(=C/c2c(N3CCCc4ccccc43)nc3ccccn3c2=O)SC1=S` (mixture of isomers): the inhibition result in data set [1], in data set [3] and in data set [4] was “Active” each time. In the data set with Daudi, the Activity entry was “Toxic”. In addition, the logD in data set [2] amounted to 8.9.
As for `O=C(c1cccc(S(=O)(=O)Nc2ccc(Cl)cc2)c1)N1NC2=C(CCC/C2=C\c2ccco2)C1c1ccco1` (mixture of isomers), the inhibition entry in data set [1] is “inactive”. The compound also displayed a logD in data set [2] of -0.8.
